Reference: ChEMBL document CHEMBL3112403, “Design, synthesis and evaluation of second generation MurF inhibitors based on a cyanothiophene scaffold” (Eur J Med Chem, 2014)

How the values were obtained:
Escherichia coli [1] = test: Antibacterial activity against Escherichia coli SM1411 harboring acrAB deletion mutant assessed as growth inhibition by broth microdilution method; type: functional
Method in brief: (§1)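 MIC by broth microdilution in Mueller-Hinton broth following CLSI guidelines. ES100 is the tolC derivative of AB734, and SM1411 is the acrAB derivative of 1411; both are efflux-deficient E. coli strains. Growth inhibition was read as the minimum inhibitory concentration.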

Escherichia coli [2] = test: Antibacterial activity against Escherichia coli 1411 assessed as growth inhibition by broth microdilution method in presence of polymyxin B nonapeptide; type: functional
Method in brief: (§2)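 Broth microdilution MIC in Mueller-Hinton broth per CLSI, run with 4 µg/mL polymyxin B nonapeptide to permeabilize the outer membrane.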

Escherichia coli [3] = test: Antibacterial activity against Escherichia coli AB734 assessed as growth inhibition by broth microdilution method; type: functional
Method in brief: (§3)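 MICs by broth microdilution in Mueller-Hinton broth following CLSI guidelines.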

Escherichia coli [4] = test: Antibacterial activity against Escherichia coli 1411 assessed as growth inhibition by broth microdilution method; type: functional; method in brief: as §3
[5] = target: T1, UDP-N-acetylmuramoyl-tripeptide--D-alanyl-D-alanine ligase (Streptococcus pneumoniae, UniProt Q9ZHC3); test: Inhibition of Streptococcus pneumoniae MurF ligase using D-Ala-D-Ala as substrate after 15 mins by malachite green assay
T1 sequence (Q9ZHC3 whole entry): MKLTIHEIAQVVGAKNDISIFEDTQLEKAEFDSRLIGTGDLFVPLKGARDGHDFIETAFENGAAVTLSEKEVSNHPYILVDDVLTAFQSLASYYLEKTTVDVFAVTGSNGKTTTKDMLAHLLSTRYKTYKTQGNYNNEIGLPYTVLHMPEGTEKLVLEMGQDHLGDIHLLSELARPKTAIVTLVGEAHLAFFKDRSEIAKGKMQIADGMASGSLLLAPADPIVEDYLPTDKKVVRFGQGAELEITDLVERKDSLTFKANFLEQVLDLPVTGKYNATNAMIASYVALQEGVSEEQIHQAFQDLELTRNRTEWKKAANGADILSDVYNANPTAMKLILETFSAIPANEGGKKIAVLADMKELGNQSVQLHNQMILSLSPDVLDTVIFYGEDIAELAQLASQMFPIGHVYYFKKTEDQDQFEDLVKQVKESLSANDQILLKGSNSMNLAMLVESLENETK
Method in brief: (§4)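 Purified S. pneumoniae MurF in 50 mM Hepes pH 8.0 with 50 mM MgCl2, 0.005% Triton X-114, 100 µM D-Ala-D-Ala, 50 µM UMtri-L-Lys and 250 µM ATP, with 5% DMSO final. After 15 min at 37 °C, Biomol reagent was added and absorbance read at 650 nm, in duplicate. RA was taken against a 5% DMSO control. IC50 was the 50% RA point from seven concentrations.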

Staphylococcus aureus = test: Antibacterial activity against Staphylococcus aureus SH1000 assessed as growth inhibition by broth microdilution method; type: functional; method in brief: as §3
[6] = Inhibition of Escherichia coli MurF ligase using D-Ala-D-Ala as substrate after 15 mins by malachite green assay
Method in brief: (§5)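 After 15 min at 37 °C, Biomol reagent was added and phosphate read at 650 nm, in duplicate. RA was taken relative to a 5% DMSO control. IC50 was taken as the concentration giving 50% RA, from seven concentrations.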

Escherichia coli [7] = test: Antibacterial activity against Escherichia coli ES100 harboring tolC deletion mutant assessed as growth inhibition by broth microdilution method; type: functional; method in brief: as §1
Escherichia coli [8] = test: Antibacterial activity against Escherichia coli AB734 assessed as growth inhibition by broth microdilution method in presence of polymyxin B nonapeptide; type: functional; method in brief: as §2
[9] = target: T2, UDP-N-acetylmuramoyl-tripeptide--D-alanyl-D-alanine ligase (Streptococcus pneumoniae) (UniProt Q9ZHC3); test: Inhibition of Streptococcus pneumoniae MurF ligase using D-Ala-D-Ala as substrate assessed as residual activity at 250 uM after 15 mins by malachite green assay; method in brief: as §4
T2 sequence (whole entry): T1 sequence (Q9ZHC3 whole entry)

Escherichia coli [10] = test: Inhibition of […] MurF ligase using D-Ala-D-Ala as substrate assessed as residual activity at 250 uM after 15 mins by malachite green assay; method in brief: as §5

Row | SMILES | MIC (Escherichia coli [1]) [µg/mL] | MIC (Escherichia coli [2]) [µg/mL] | MIC (Escherichia coli [3]) [µg/mL] | MIC (Escherichia coli [4]) [µg/mL] | IC50 [5] [µM] | MIC (Staphylococcus aureus) [µg/mL] | IC50 [6] [µM] | MIC (Escherichia coli [7]) [µg/mL] | MIC (Escherichia coli [8]) [µg/mL] | Activity [9] [%] | Activity (Escherichia coli [10]) [%]
1 | N#Cc1c(NC(=O)c2cc(OCCN)ccc2Cl)sc2c1CCN(Cc1ccc(C(=O)O)cc1)C2 | > 256 | > 256 | > 256 | > 256 | 663 | > 256 | 336 | > 256 | > 256 |  | 
2 | Cl.N#Cc1c(NC(=O)c2cc(S(=O)(=O)NCCN)c(Cl)cc2Cl)sc2c1CCCC2 | 128 | 128 | > 256 | > 256 | 219 | > 256 | 418 | 64 | 128 |  | 
3 | N#Cc1c(NC(=O)c2cc(OCCNC(=O)C(F)(F)F)ccc2Cl)sc2c1CCN(Cc1ccc(-n3cnnn3)cc1)C2 | > 256 | > 256 | > 256 | > 256 | 103 | > 256 | 152 | 64 | > 256 |  | 
4 | N#Cc1c(NC(=O)c2cc(OCCNC(=O)C(F)(F)F)ccc2Cl)sc2c1CCNC2.O=C(O)C(F)(F)F | > 256 | > 256 | > 256 | > 256 |  | > 256 |  | > 256 | > 256 | 99 | 91
5 | Cl.N#Cc1c(NC(=O)c2cccc(OCCNC(=N)N)c2)sc2c1CCCC2 | 16 | 64 | 64 | 64 | 167 | 64 | 258 | 16 | > 256 |  | 
6 | N#Cc1c(NC(=O)c2cccc(OCn3cc(Cl)cn3)c2)sc2c1CCC2 |  |  |  |  | 126 |  | 56 |  |  |  | 
7 | COc1ccc(CN2CCc3c(sc(NC(=O)c4cc(OCCNC(=O)C(F)(F)F)ccc4Cl)c3C#N)C2)cc1 | > 256 | > 256 | > 256 | > 256 | 154 | > 256 |  | > 256 | > 256 |  | 81
8 | Cl.N#Cc1c(NC(=O)c2cc(OCCNC(=N)N)ccc2Cl)sc2c1CCCC2 | 8 | 8 | 16 | 16 | 75 | 64 | 56 | 8 | 8 |  | 
9 | CC(=O)Oc1ccc(C2CCc3c(sc(NC(=O)c4cc(OCCNC(=O)C(F)(F)F)ccc4Cl)c3C#N)C2)cc1 (stereo not given) |  |  |  |  |  |  |  |  |  | 98 | 101
10 | N#Cc1c(NC(=O)c2cc(OCCN)ccc2Cl)sc2c1CCNC2 | > 256 | > 256 | > 256 | > 256 |  | > 256 |  | > 256 | > 256 | 85 | 65
11 | N#Cc1c(NC(=O)c2cccc(OCCCN)c2)sc2c1CCCC2 |  |  |  |  |  |  |  |  |  | 53 | 75
12 | COC(=O)c1ccc(CN2CCc3c(sc(NC(=O)c4cc(OCCN)ccc4Cl)c3C#N)C2)cc1 | 64 | 64 | > 256 | > 256 | 109 | 128 | 88 | 32 | 64 |  | 
13 | N#Cc1c(NC(=O)c2cc(OCCN)ccc2Cl)sc2c1CCN(Cc1cccc(O)c1)C2 | 64 | 64 | 128 | 128 | 119 | > 256 | 150 | 64 | 64 |  | 
14 | N#Cc1c(NC(=O)c2cc(OCCN)ccc2Cl)sc2c1CCC(c1ccc(O)cc1)C2 (stereo not given) | 32 | 16 | > 256 | > 256 | 58 | > 256 | 81 | 8 | 16 |  | 
